{"source": "ChEMBL document CHEMBL3865824", "about": "“New (E)-1-alkyl-1H-benzo[d]imidazol-2-yl)methylene)indolin-2-ones: Synthesis, in vitro cytotoxicity evaluation and apoptosis inducing studies” (Eur J Med Chem, 2016)", "key": {"[1]": {"assay": "Cytotoxicity against human MDA-MB-231 cells assessed as growth inhibition at 50 uM after 48 hrs by MTT assay relative to control", "type": "functional", "conditions": "MDA-MB-231, 48 h, read-out: GI", "in_short": "(§1)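 Cells grown in DMEM or MEM with 10% FBS at 37 °C, 5% CO2. Seeded at 1×10^4 cells/well, incubated 48 h, then exposed to compound for 48 h with vehicle control. MTT (5 mg/mL stock) added for 4 h; formazan dissolved in DMSO, absorbance read at 570 nm. Preliminary screen at 50 µM. Compounds giving >50% inhibition were tested for dose-response curves; IC50 derived by linear regression of % inhibition versus concentration. Mean of three independent experiments in triplicate.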"}, "[2]": {"assay": "Cytotoxicity against HGC cells assessed as growth inhibition at 50 uM after 48 hrs by MTT assay relative to control", "type": "functional", "conditions": "Homo sapiens, read-out: GI", "in_short": "as §1"}, "[3]": {"assay": "Cytotoxicity against human DU145 cells assessed as reduction in cell viability after 48 hrs by MTT assay", "type": "functional, cell-based", "conditions": "DU-145, 48 h", "in_short": "as §1"}, "[4]": {"assay": "Cytotoxicity against human MDA-MB-231 cells assessed as reduction in cell viability after 48 hrs by MTT assay", "type": "functional, cell-based", "conditions": "MDA-MB-231, 48 h", "in_short": "as §1"}, "[5]": {"assay": "Cytotoxicity against human DU145 cells assessed as growth inhibition at 50 uM after 48 hrs by MTT assay relative to control", "type": "functional", "conditions": "DU-145, 48 h, read-out: GI", "in_short": "as §1"}, "[6]": {"assay": "Cytotoxicity against HGC cells assessed as reduction in cell viability after 48 hrs by MTT assay", "type": "functional, cell-based", "conditions": "Homo sapiens", "in_short": "as §1"}, "[7]": {"assay": "Cytotoxicity against human MCF7 cells assessed as growth inhibition at 50 uM after 48 hrs by MTT assay relative to control", "type": "functional", "conditions": "MCF7, 48 h, read-out: GI", "in_short": "as §1"}, "[8]": {"assay": "Selectivity ratio of IC50 for human MCF10A cells to IC50 for human BT549 cells", "type": "ADME, cell-based, MCF-10A", "conditions": "MCF10A cells versus BT549 cells, read-out: Ratio IC50"}, "[9]": {"assay": "Cytotoxicity against human MCF7 cells assessed as reduction in cell viability after 48 hrs by MTT assay", "type": "functional, cell-based", "conditions": "MCF7, 48 h", "in_short": "as §1"}, "[10]": {"assay": "Selectivity ratio of IC50 for human MCF10A cells to IC50 for human MCF7 cells", "type": "ADME, cell-based, MCF-10A", "conditions": "MCF10A cells versus MCF7 cells, read-out: Ratio IC50"}, "[11]": {"assay": "Cytotoxicity against human PC3 cells assessed as reduction in cell viability after 48 hrs by MTT assay", "type": "functional, cell-based", "conditions": "PC-3, 48 h", "in_short": "as §1"}, "[12]": {"assay": "Selectivity ratio of IC50 for human MCF10A cells to IC50 for human DU145 cells", "type": "ADME, cell-based, MCF-10A", "conditions": "MCF10A cells versus DU145 cells, read-out: Ratio IC50"}, "[13]": {"assay": "Cytotoxicity against human A549 cells assessed as growth inhibition at 50 uM after 48 hrs by MTT assay relative to control", "type": "functional", "conditions": "A549, 48 h, read-out: GI", "in_short": "as §1"}, "[14]": {"assay": "Cytotoxicity against […] cells assessed as growth inhibition at 50 uM after 48 hrs by MTT assay relative to control", "type": "functional", "conditions": "Mus musculus, 4T1, 48 h; read-out: GI", "in_short": "as §1"}, "[15]": {"assay": "Selectivity ratio of IC50 for human MCF10A cells to IC50 for human PC3 cells", "type": "ADME, cell-based, MCF-10A", "conditions": "MCF10A cells versus PC3 cells, read-out: Ratio IC50"}, "[16]": {"assay": "Selectivity ratio of IC50 for human MCF10A cells to IC50 for […] cells", "type": "ADME, cell-based, MCF-10A", "conditions": "MCF10A cells versus 4TI cells, read-out: Ratio IC50"}, "[17]": {"assay": "Cytotoxicity against […] cells assessed as reduction in cell viability after 48 hrs by MTT assay", "type": "functional, cell-based", "conditions": "4T1, 48 h", "in_short": "as §1"}, "[18]": {"assay": "Selectivity ratio of IC50 for human MCF10A cells to IC50 for HGC cells", "type": "ADME, cell-based, MCF-10A", "conditions": "MCF10A cells versus HGC cells, read-out: Ratio IC50"}, "[19]": {"assay": "Selectivity ratio of IC50 for human MCF10A cells to IC50 for human MDA-MB-231 cells", "type": "ADME, cell-based, MCF-10A", "conditions": "MCF10A cells versus MDA-MB-231 cells, read-out: Ratio IC50"}, "[20]": {"assay": "Cytotoxicity against human PC3 cells assessed as growth inhibition at 50 uM after 48 hrs by MTT assay relative to control", "type": "functional", "conditions": "PC-3, 48 h, read-out: GI", "in_short": "as §1"}, "[21]": {"assay": "Selectivity ratio of IC50 for human MCF10A cells to IC50 for human A549 cells", "type": "ADME, cell-based", "conditions": "MCF10A cells versus A549 cells, read-out: Ratio IC50"}, "[22]": {"assay": "Cytotoxicity against human BT549 cells assessed as reduction in cell viability after 48 hrs by MTT assay", "type": "functional, cell-based", "conditions": "BT-549, 48 h", "in_short": "as §1"}, "[23]": {"assay": "Cytotoxicity against human BT549 cells assessed as growth inhibition at 50 uM after 48 hrs by MTT assay relative to control", "type": "functional", "conditions": "BT-549, 48 h, read-out: GI", "in_short": "as §1"}, "[24]": {"assay": "Cytotoxicity against human MCF10A cells assessed as reduction in cell viability after 48 hrs by MTT assay", "type": "toxicity, cell-based, MCF-10A", "in_short": "as §1"}, "[25]": {"assay": "Cytotoxicity against human A549 cells assessed as reduction in cell viability after 48 hrs by MTT assay", "type": "functional, cell-based", "conditions": "A549, 48 h", "in_short": "as §1"}}, "note": "pIC50: −log10 of the molar value."}
{"smiles": "CC(C)n1c(/C=C2/C(=O)Nc3ccc(Cl)cc32)nc2ccccc21", "values": [{"measurement": "inhibition of growth at 50 µM", "setting": "[1]", "value": "> 50", "unit": "%"}, {"measurement": "inhibition of growth at 50 µM", "setting": "[2]", "value": "> 50", "unit": "%"}, {"measurement": "pIC50", "setting": "[3]", "value": 4.44}, {"measurement": "pIC50", "setting": "[4]", "value": 4.60}, {"measurement": "inhibition of growth at 50 µM", "setting": "[5]", "value": "> 50", "unit": "%"}, {"measurement": "pIC50", "setting": "[6]", "value": 4.48}, {"measurement": "inhibition of growth at 50 µM", "setting": "[7]", "value": "> 50", "unit": "%"}, {"measurement": "selectivity ratio", "setting": "[8]", "value": "2 to 3"}, {"measurement": "pIC50", "setting": "[9]", "value": 4.62}, {"measurement": "selectivity ratio", "setting": "[10]", "value": "2 to 3"}, {"measurement": "pIC50", "setting": "[11]", "value": 4.42}, {"measurement": "selectivity ratio", "setting": "[12]", "value": "2 to 3"}, {"measurement": "inhibition of growth at 50 µM", "setting": "[13]", "value": "> 50", "unit": "%"}, {"measurement": "inhibition of growth at 50 µM", "setting": "[14]", "value": "> 50", "unit": "%"}, {"measurement": "selectivity ratio", "setting": "[15]", "value": "2 to 3"}, {"measurement": "selectivity ratio", "setting": "[16]", "value": "2 to 3"}, {"measurement": "pIC50", "setting": "[17]", "value": 4.45}, {"measurement": "selectivity ratio", "setting": "[18]", "value": "2 to 3"}, {"measurement": "selectivity ratio", "setting": "[19]", "value": "2 to 3"}, {"measurement": "inhibition of growth at 50 µM", "setting": "[20]", "value": "> 50", "unit": "%"}, {"measurement": "selectivity ratio", "setting": "[21]", "value": "2 to 3"}, {"measurement": "pIC50", "setting": "[22]", "value": 4.45}, {"measurement": "inhibition of growth at 50 µM", "setting": "[23]", "value": "> 50", "unit": "%"}, {"measurement": "IC50 at 48 h", "setting": "[24]", "value": 68.8, "unit": "µM"}, {"measurement": "pIC50", "setting": "[25]", "value": 4.45}]}
